In ChEMBL document CHEMBL1127427, “Effect of molecular manipulation on the estrogenic activity of a brain-targeting estradiol chemical delivery system” (J Med Chem, 1994):

Tests used:
[1] = Compound was evaluated for first order half-life in brain homogenate.; assay type: ADME, tissue-based
Summary of the method: (§1)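 Male Sprague-Dawley rats were PBS-perfused and their organs homogenized in PBS: brain 2% w/v, liver 1.0% w/v. Compound loss followed by the fall in 360 nm absorbance. Pseudo-first-order rate constant taken from log(A360) versus time. Triplicate runs; half-life given as mean ± SEM.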

[2] = Compound was evaluated for first order half-life in liver homogenate.; assay type: ADME, tissue-based; summary of the method: as §1
[3] = Compound was evaluated for oxidation rate constant in brain homogenate; assay type: ADME, tissue-based; summary of the method: as §1
[4] = Compound was evaluated for oxidation rate constant in liver homogenate; assay type: ADME, tissue-based; settings: tissue homogenate; summary of the method: as §1
Rattus norvegicus [5] = organism: Rattus norvegicus; test: Compound is tested in male rats for its effect on the pituitary weight; assay type: functional; parameters: concentration or dose not given beside the values
Summary of the method: (§2)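 Adult male Sprague-Dawley rats (175–200 g) received a single iv tail-vein dose of 0.025 mmol/kg (equal to 5 mg/kg E2-CDS) or DMSO vehicle (0.5 mL/kg). Weighed daily for 14 days. Euthanized at day 14; organ excised and weighed. Expressed as mg per 100 g body weight, mean ± SEM, n=6.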

Rattus norvegicus [6] = organism: Rattus norvegicus; test: Compound is tested in male rats for its effect on the prostate weight; assay type: functional, Prostate gland; parameters: concentration or dose not given beside the values; summary of the method: as §2
Rattus norvegicus [7] = organism: Rattus norvegicus; test: Compound was tested in male rats for its effect on the seminal vesicle weight; assay type: functional; parameters: concentration or dose not given beside the values; summary of the method: as §2
Rattus norvegicus [8] = test: Compound is evaluated for effect on serum estradiol, 14 days subsequent to a single intravenous dose determined by means of a radioimmunoassay; assay type: functional, organism-based
Summary of the method: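 Adult male Sprague-Dawley rats (175–200 g), conscious and restrained, given a single tail-vein iv injection of 0.025 mmol/kg (equal to 5 mg/kg E2-CDS) or DMSO vehicle (0.5 mL/kg). Serum taken at day 14. Estradiol measured in duplicate by Coat-a-Count RIA. Antibody cross-reactivity with E2-Q+ <0.1%; detection limit 10 pg/mL. Mean ± SEM.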

SMILES	half-life [1] [min]	half-life [2] [min]	k [3] [min⁻¹]	k [4] [min⁻¹]	Activity (Rattus norvegicus [5]) [%]	Activity (Rattus norvegicus [6]) [%]	Activity (Rattus norvegicus [7]) [%]	Concentration (Rattus norvegicus [8]) [pg/mL]
CC(C)N1C=CCC(C(=O)O[C@H]2CC[C@H]3[C@@H]4CCc5cc(O)ccc5[C@H]4CC[C@]23C)=C1	120	26	0.0058	0.0263	4.86	68.64	104.62	43.6
CN1C=CCC(C(=O)O[C@H]2CC[C@H]3[C@@H]4CCc5cc(O)ccc5[C@H]4CC[C@]23C)=C1	121	32	0.00577	0.0815	6.46	35.75	68.15	53
C[C@]12CC[C@@H]3c4ccc(O)cc4CC[C@H]3[C@@H]1CC[C@@H]2O [ESTRADIOL]	–	–	–	–	3.88	62.26	107.36	22.2
C[C@]12CC[C@@H]3c4ccc(O)cc4CC[C@H]3[C@@H]1CC[C@@H]2OC(=O)C1=CN(Cc2ccccc2)C=CC1	288	79	0.00238	0.00892	4.86	67.38	97.43	42

The next lines start with results.

half-life [1] [min]	half-life [2] [min]	k [3] [min⁻¹]	k [4] [min⁻¹]	SMILES	Activity (Rattus norvegicus [5]) [%]	Activity (Rattus norvegicus [6]) [%]	Activity (Rattus norvegicus [7]) [%]	Concentration (Rattus norvegicus [8]) [pg/mL]
114	38	0.00611	0.0183	C[C@]12CC[C@@H]3c4ccc(O)cc4CC[C@H]3[C@@H]1CC[C@@H]2OC(=O)C1=CN(CC2CC2)C=CC1	4.4	54.31	97.29	40.4
94	52	0.00736	0.0153	CCCN1C=CCC(C(=O)O[C@H]2CC[C@H]3[C@@H]4CCc5cc(O)ccc5[C@H]4CC[C@]23C)=C1	5.32	46.4	85.97	42.9
198	22	0.00353	0.0323	CCN1C=CCC(C(=O)O[C@H]2CC[C@H]3[C@@H]4CCc5cc(O)ccc5[C@H]4CC[C@]23C)=C1	6.17	32.06	70.75	37.7
123	29	0.00567	0.0242	C[C@]12CC[C@@H]3c4ccc(O)cc4CC[C@H]3[C@@H]1CC[C@@H]2OC(=O)C1=CN(CCCO)C=CC1	4.6	75.22	106.49	44.3
259	56	0.00268	0.0123	CCCCCCN1C=CCC(C(=O)O[C@H]2CC[C@H]3[C@@H]4CCc5cc(O)ccc5[C@H]4CC[C@]23C)=C1	5.28	66.26	95.66	37.4
